Laboratory results from ChEMBL document CHEMBL3399968, “Diarylsulfonamides and their bioisosteres as dual inhibitors of alkaline phosphatase and carbonic anhydrase: Structure activity relationship and molecular modelling studies” (Bioorg Med Chem, 2015).

Experiments:
Carbonic anhydrase 2 = Carbonic anhydrase 2 (Bos taurus, UniProt P00921); test: Inhibition of bovine carbonic anhydrase 2 assessed as hydrolysis of p-nitrophenyl acetate after 30 mins by spectrophotometric method
[1] = biological target: Intestinal-type alkaline phosphatase (Bos taurus, UniProt P19111); test: Inhibition of calf intestinal alkaline phosphatase using CDP-star chemiluminescent substrate assessed as change in luminescence by spectrophotometric method
Chain of Intestinal-type alkaline phosphatase (P19111 whole entry): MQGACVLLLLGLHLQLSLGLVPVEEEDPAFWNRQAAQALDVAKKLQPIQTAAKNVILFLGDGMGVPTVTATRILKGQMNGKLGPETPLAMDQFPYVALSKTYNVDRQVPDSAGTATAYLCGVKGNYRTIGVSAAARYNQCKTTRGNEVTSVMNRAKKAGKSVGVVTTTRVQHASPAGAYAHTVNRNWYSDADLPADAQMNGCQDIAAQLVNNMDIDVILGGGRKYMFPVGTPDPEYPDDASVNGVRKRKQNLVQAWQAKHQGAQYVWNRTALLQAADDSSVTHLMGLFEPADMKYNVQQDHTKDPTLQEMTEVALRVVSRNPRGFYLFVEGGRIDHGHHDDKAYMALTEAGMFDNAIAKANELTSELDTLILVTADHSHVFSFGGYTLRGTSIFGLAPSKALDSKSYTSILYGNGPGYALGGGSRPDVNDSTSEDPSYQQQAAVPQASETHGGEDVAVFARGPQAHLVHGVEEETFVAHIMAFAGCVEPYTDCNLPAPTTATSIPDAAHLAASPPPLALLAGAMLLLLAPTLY

[2] = biological target: T1, Alkaline phosphatase, tissue-nonspecific isozyme (Bos taurus, UniProt P09487); test: Inhibition of bovine kidney non-specific alkaline phosphatase using CDP-star chemiluminescent substrate assessed as change in luminescence by spectrophotometric method
T1 sequence (P09487 whole entry): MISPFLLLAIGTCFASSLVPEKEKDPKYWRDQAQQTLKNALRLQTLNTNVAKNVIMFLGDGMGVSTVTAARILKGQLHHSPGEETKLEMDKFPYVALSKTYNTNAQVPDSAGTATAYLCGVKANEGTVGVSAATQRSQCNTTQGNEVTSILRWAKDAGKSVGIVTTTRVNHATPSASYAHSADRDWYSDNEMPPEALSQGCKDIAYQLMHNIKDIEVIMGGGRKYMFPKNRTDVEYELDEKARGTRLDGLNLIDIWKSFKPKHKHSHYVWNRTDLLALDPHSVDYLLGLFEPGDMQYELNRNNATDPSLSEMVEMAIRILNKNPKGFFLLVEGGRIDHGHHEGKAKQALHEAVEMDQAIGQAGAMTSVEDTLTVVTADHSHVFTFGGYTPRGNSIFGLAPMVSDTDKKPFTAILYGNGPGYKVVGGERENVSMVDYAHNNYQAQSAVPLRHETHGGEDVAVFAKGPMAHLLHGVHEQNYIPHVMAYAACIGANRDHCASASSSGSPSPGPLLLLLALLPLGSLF

[3] = biological target: Carbonic anhydrase 2 (Bos taurus) (UniProt P00921); test: Inhibition of bovine carbonic anhydrase 2 assessed as hydrolysis of p-nitrophenyl acetate at 0.5 mM after 30 mins by spectrophotometric method
Chain of Carbonic anhydrase 2 (Bos taurus) (P00921 2-260 limits assumed): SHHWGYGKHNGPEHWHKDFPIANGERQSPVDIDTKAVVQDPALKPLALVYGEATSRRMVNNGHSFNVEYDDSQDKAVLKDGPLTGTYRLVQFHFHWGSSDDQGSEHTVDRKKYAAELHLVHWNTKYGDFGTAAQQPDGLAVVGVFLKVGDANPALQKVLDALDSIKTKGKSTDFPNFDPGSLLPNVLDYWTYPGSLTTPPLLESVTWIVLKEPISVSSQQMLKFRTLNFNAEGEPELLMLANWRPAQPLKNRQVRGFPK
Procedure, shortened: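 Bovine CA (50 U/well) in 50 mM Tris-sulfate pH 7.6 with 0.1 mM ZnCl2; compound at 0.5 mM in 1% DMSO; pre-incubated 10 min at 25 °C, pre-read at 348 nm; p-nitrophenyl acetate added to 0.6 mM final; 30 min at 25 °C, read at 348 nm.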

[4] = biological target: T2, Alkaline phosphatase, tissue-nonspecific isozyme (Bos taurus) (UniProt P09487); test: Inhibition of bovine kidney non-specific alkaline phosphatase using CDP-star chemiluminescent substrate assessed as change in luminescence at 0.2 mM by spectrophotometric method
T2 sequence (whole entry): T1 sequence (P09487 whole entry)
Procedure, shortened: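 Buffer: 8 M DEA pH 9.8, 2.5 mM MgCl2, 0.05 mM ZnCl2. Compound 0.2 mM, final DMSO 1% (v/v), with TNAP (1:800 dilution, 0.8 units/mL); pre-incubated 3–5 min at 37 °C, luminescence pre-read; CDP-star added to 110 µM final; 15 min at 37 °C, after-read. Percent inhibition vs uninhibited control; levamisole 2 mM per well as positive control.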

Chain of Carbonic anhydrase 2 (P00921 whole entry): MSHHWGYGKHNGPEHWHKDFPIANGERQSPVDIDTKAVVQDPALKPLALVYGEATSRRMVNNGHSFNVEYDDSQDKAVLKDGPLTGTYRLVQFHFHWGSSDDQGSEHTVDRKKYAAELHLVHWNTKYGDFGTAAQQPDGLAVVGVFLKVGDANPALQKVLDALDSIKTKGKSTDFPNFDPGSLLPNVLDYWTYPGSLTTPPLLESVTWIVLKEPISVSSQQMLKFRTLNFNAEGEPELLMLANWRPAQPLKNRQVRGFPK

| SMILES | IC50 (Carbonic anhydrase 2; read-out: IC50) [nM] | IC50 [1] [nM] | IC50 [2] [nM] | Ki [2] [nM] | inhibition [3] [%] | inhibition [4] [%] | IC50 (Carbonic anhydrase 2) |
| --- | --- | --- | --- | --- | --- | --- | --- |
| NS(=O)(=O)c1ccc(CCNC(=O)c2ccccc2)cc1 | 544 | 429 | 10300 | 3960 | – | – | – |
| NS(=O)(=O)c1ccc(NC(=O)c2ccc(F)cc2)cc1 | – | 5910 | 58600 | 25100 | 47.3 | – | – |
| NS(=O)(=O)c1cccc(NC(=O)c2ccc(F)cc2)c1 | – | 9750 | 55600 | 16200 | 36.4 | – | – |
| NS(=O)(=O)c1ccc(CCNC(=O)c2ccc(F)cc2)cc1 | 656 | 6730 | 22500 | 4510 | – | – | – |
| c1ccc([C@H]2CN3CCSC3=N2)cc1 [LEVAMISOLE] | – | – | – | 1810 | – | – | – |
| NS(=O)(=O)c1ccc(CNC(=O)c2ccc(F)cc2)cc1 | 821 | 1180 | 613 | 299 | – | – | – |
| NS(=O)(=O)c1ccc(CCNS(=O)(=O)c2ccc(F)cc2)cc1 | 35 | 11700 | – | – | – | 44.1 | – |
| Cc1ccc(S(=O)(=O)NCCc2ccc(S(N)(=O)=O)cc2)cc1 | 241 | 2960 | 41200 | 17600 | – | – | – |
| NS(=O)(=O)c1ccc(CNS(=O)(=O)c2ccc(F)cc2)cc1 | 215 | 1350 | 2940 | 1250 | – | – | – |

The remaining lines, values ahead:

| IC50 (Carbonic anhydrase 2; read-out: IC50) [nM] | IC50 [1] [nM] | IC50 [2] [nM] | Ki [2] [nM] | inhibition [3] [%] | inhibition [4] [%] | IC50 (Carbonic anhydrase 2) | SMILES |
| --- | --- | --- | --- | --- | --- | --- | --- |
| 100 | 1130 | 3260 | 1390 | – | – | – | NS(=O)(=O)c1ccc(NS(=O)(=O)c2ccc(F)cc2)cc1 |
| 100 | 1270 | 150 | 60 | – | – | – | NS(=O)(=O)c1cccc(NS(=O)(=O)c2ccc(F)cc2)c1 |
| – | 3050 | 70100 | 16600 | 48.4 | – | – | NS(=O)(=O)c1ccc(NC(=O)c2ccccc2)cc1 |
| 57 | 14500 | 222000 | 91900 | – | – | – | Cc1ccc(S(=O)(=O)Nc2ccc(S(N)(=O)=O)cc2)cc1 |
| 134 | 140 | 115 | 50 | – | – | – | Cc1ccc(S(=O)(=O)NCc2ccc(S(N)(=O)=O)cc2)cc1 |
| 691 | 4450 | 2870 | 918 | – | – | – | NS(=O)(=O)c1ccc(CNC(=O)c2ccccc2)cc1 |
| – | 9150 | 180 | 70 | – | – | – | Cc1ccc(S(=O)(=O)Nc2ccccc2)cc1 |
| 152 | 8270 | 2240 | 950 | – | – | – | Cc1ccc(S(=O)(=O)Nc2cccc(S(N)(=O)=O)c2)cc1 |
| – | 720 | – | – | – | 39.5 | Not Active | CCOc1ccc(NS(=O)(=O)c2ccc(F)cc2)cc1 |
| – | 30100 | 310 | 128 | – | – | Not Active | CCOc1ccc(NS(=O)(=O)c2ccc(C)cc2)cc1 |
